PGC1a acetyl inh: lowers PGC1a acetylation signal in U2OS cells | inhibition, % at 15.6 µM | AlphaScreen anti-acetyl-lysine; with virally co-expressed GCN5 acetyltransferase | 350,000 tested, 0.17% active;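 active = every replicate shows inhibition of at least 40%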;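 also: 0% = neutral control wells and 100% = positive control wells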
FGF22 binding: binders of recombinant human FGF22 by thermal shift; Q9HCT0; activity (Tm shift, normalised), % at 9.99 µM; 340,000 tested, 1.5% active; SYPRO orange fluorescence; percent of sucrose octasulfate shift, DMSO zero;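 active = mean Tm shift, scaled 0 neutral to 100 positive control, at about 1.3% or above, every replicate too, limit read from the data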
Target sequence (Q9HCT0 whole entry, looked up): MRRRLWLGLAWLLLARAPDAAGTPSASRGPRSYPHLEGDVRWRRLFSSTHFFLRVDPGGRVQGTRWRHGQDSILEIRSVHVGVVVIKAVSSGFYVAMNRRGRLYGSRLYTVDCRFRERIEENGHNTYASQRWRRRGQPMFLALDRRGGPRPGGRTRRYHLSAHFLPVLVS
SIRT5 inh: sirtuin-5 (human) deacylase inhibition; Q9NXA8; 330,000 tested, 1.1% active; Purified SirT5, succinyl-peptide AMC, trypsin-coupled fluorescence; inhibition, % at 15 µM; in the data active = inhibition above about 15%
Target sequence (Q9NXA8 whole entry, looked up): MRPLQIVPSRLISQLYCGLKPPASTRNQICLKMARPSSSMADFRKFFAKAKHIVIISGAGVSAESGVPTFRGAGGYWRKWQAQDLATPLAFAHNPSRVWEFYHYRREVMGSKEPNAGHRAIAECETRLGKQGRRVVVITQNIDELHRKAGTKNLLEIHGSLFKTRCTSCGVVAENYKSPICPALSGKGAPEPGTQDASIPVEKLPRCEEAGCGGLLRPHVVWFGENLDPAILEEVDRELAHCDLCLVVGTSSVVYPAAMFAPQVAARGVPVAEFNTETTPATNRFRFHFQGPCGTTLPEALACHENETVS
FN deposition inh: fibronectin deposition inhibition; AH1F fibroblasts, Alexa488-fibronectin deposition fluorescence, overnight; inhibition, % at 12.6 µM; 350,000 tested, 0.086% active; AID 743247;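 active = mean inhibition across replicates of 30% or more, regardless of how many single replicates reach that level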;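 also: positive control wells lacked labelled fibronectin entirely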
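test system = AH1F fibroblasts assembling fluorescent fibronectin matrix | quantity = 10000 AH1F cells per well | buffer or medium = DMEM plus 2% serum, read in PBS | doses = single dose, pinned | incubation = 1 h cell attachment, overnight exposure to compound and label | detection = fluorescence at 485 nm excitation, 525 nm emission | read-out basis = inhibition from reduced deposited-fibronectin fluorescence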
ERAP1 inh: ERAP1 (human) enzyme inhibition; AID 652197; 340,000 tested, 0.15% active; inhibition, % at 10.7 µM; recombinant ERAP1, Leu-AMC fluorescence, 60 min;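 active = mean replicate inhibition of at least 30%, or all replicates individually reaching that 30% level; inactive = mean below 30% and not every replicate reaching it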;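 also: 0% = neutral control wells and 100% = L-leucinethiol positive control wells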
The depositor's hits bear a star; ? = inconclusive; . = no result shown; ! = not confirmed by another sample. A selection: hits, their analogues and other compounds. The true share with any hit is near 2.2%.

SMILES	PGC1a acetyl inh	FGF22 binding	SIRT5 inh	FN deposition inh	ERAP1 inh
CCNC(=O)Nc1ccc2c(c1)C(=O)N(C)[C@@H]1CC[C@H](CC(=O)N[C@@H](C)c3ccccc3)O[C@@H]1CO2	.	0	4	.	-2
Cc1ccc(C(C(=O)NC(C)(C)C)N(C(=O)CCC(=O)Nc2ccccn2)c2ccccc2F)cc1 (stereo not given)	.	0	19*	-2	1
Cc1ccc(-c2ccc3nnc(SCC(N)=O)n3n2)cc1	3	43*	0	-7	-3
CN1CCN(S(=O)(=O)c2cccc(C(=O)N3CCN(c4ccccc4)CC3)c2)CC1	13	0	17*	0	-5
CC(C)CC#Cc1ccc2c(c1)O[C@@H](CN(C)C(=O)Nc1ccccc1F)[C@@H](C)CN([C@H](C)CO)S2(=O)=O	2	0	-21	-15	1
COCC#Cc1ccc2c(c1)O[C@H](CN(C)Cc1ccc(F)cc1)[C@H](C)CN([C@H](C)CO)S2(=O)=O	-6	0	-1	2	-1
C=C(C)CN(CC)C(=O)c1ccc(OC2CCN(S(=O)(=O)N(C)C)CC2)cc1	0	1	17*	.	1
O=C(CNC(=O)c1ccc(N2C(=O)c3ccccc3C2=O)cc1)OCC(=O)c1ccc(Cl)cc1	.	0	4	-5	3
O=C1N[C@H](Cc2ccccc2)COCc2cnnn2CC[C@@H]1Cc1cccc(Cl)c1	.	.	.	-3	.
Cc1ccc2c(c1)sc(=NC(=O)c1cccs1)n2C	.	43*	-7	7	10
O=C(Nc1ccc2c(c1)OCO2)N[C@H]1CC[C@@H](CCNC(=O)C2CCCCC2)O[C@@H]1CO	6	0	5	.	1
COc1ccc(NC(=O)N(C)C[C@@H]2Oc3ccc(NS(=O)(=O)c4c(C)noc4C)cc3CC(=O)N([C@@H](C)CO)C[C@@H]2C)cc1	-6	0	1	.	-1
O=C(Cn1sc2ccccc2c1=O)Nc1ccc(F)cc1	.	43*	-3	4	29
Cc1ccccc1NS(=O)(=O)c1ccc(C(=O)NCC2CCCO2)cc1 (stereo not given)	.	0	19*	0	2
Cc1ccc(C(=O)n2nc(-n3cccc3)c3c(C)cc(C)nc32)cc1	.	0	26*	.	1
C[C@@H]1CCCCO[C@@H](CN(C)S(=O)(=O)c2ccc(F)cc2)[C@H](C)CN([C@H](C)CO)C(=O)c2cc(NS(=O)(=O)c3ccccc3)ccc2O1	-5	0	16*	.	2
OCC1OC(Oc2c(Br)cc(Br)cc2Br)C(O)C(O)C1O (stereo not given)	63*	0	.	-10	1
C[C@H](CO)N1C[C@H](C)[C@@H](CN(C)S(=O)(=O)c2cn(C)cn2)Oc2cc(C#Cc3ccccc3)ccc2S1(=O)=O	1	0	-3	-7	0
Cc1ccc(S(=O)(=O)N(C)C[C@@H]2OCCCC[C@H](C)Oc3ccc(NC(=O)Cc4ccccc4)cc3C(=O)N([C@@H](C)CO)C[C@H]2C)cc1	-8	.	2	-7	0
COc1ccc(NC(=O)/C(Cl)=C(/Cl)S(=O)Cc2ccc(Cl)cc2)cn1 (stereo not given)	100*	0	-4	55*	2
O=C(Nc1ccc2c(c1)OCCO2)c1oc2ccccc2c1NC(=O)C1CC1	.	43*	1	.	3
CN(C)CCCNC(=O)C[C@@H]1CC[C@@H]2[C@@H](COc3ccc(NC(=O)c4ccccc4F)cc3C(=O)N2C)O1	-3	0	7	-3	-5
Cc1cnccc1CN(C)Cc1cn(C)nc1-c1cccc(Cl)c1	.	0	3	-2	-4
Cn1ncc2c(=O)n(/N=C/c3ccccc3)cnc21	.	44*	-2	-2	-1
CN1C(=O)c2cc(NC(=O)C3CCOCC3)ccc2OC[C@@H]2O[C@@H](CC(=O)NC3CCCC3)CC[C@@H]21	-2	0	-4	-6	0
SMILES	PGC1a acetyl inh	FGF22 binding	SIRT5 inh	FN deposition inh	ERAP1 inh
CCCNC(=O)C[C@H]1CC[C@@H]2[C@@H](COc3ccc(NC(=O)Nc4ccccc4)cc3C(=O)N2C)O1	-20	0	.	.	.
C[C@@H]1CN([C@H](C)CO)C(=O)Cc2cc(NC(=O)C3CC3)ccc2O[C@@H]1CN(C)S(=O)(=O)c1ccccc1	-2	0	8	.	-11
COc1ccc2sc(C)[n+](C)c2c1	?	.	-6	4	11
COc1ccc(N(CC(=O)Nc2c(C)cccc2C)S(=O)(=O)c2ccccc2[N+](=O)[O-])c(OC)c1	12	43*	1	21	2
CCC(=O)Nc1ccc2c(c1)OC[C@H](C)N(C(=O)COC)C[C@H](C)[C@H](OC)CN(C)C2=O	-10	0	-4	14	-1
CC(=O)c1c(C)[nH]c(C(=O)Nc2cc(F)ccc2C)c1C	.	43*	4	-8	-3
C[C@H](CO)N1C[C@H](C)[C@@H](CN(C)C(=O)c2ccc(N3CCN(C)CC3)cc2)OCc2cnnn2CCCC1=O	1	0	33*!	1	1
Cc1ccc(S(=O)(=O)N(C)C[C@H]2Oc3c(NS(=O)(=O)c4cccs4)cccc3C(=O)N([C@H](C)CO)C[C@H]2C)cc1	9	-1	0	.	2
CC(=O)Nc1ccc(S(=O)(=O)Nc2ccc(Cl)nn2)cc1	.	.	.	-2	.
CCOC(=O)C1(CCCc2ccccc2)CCN(C(=O)c2cc(C)nc(C)n2)CC1	1	0	-3	7	19
O=C(NC1CCCC1)C(=O)N(Cc1cccnc1)C(C(=O)NCc1ccco1)c1ccccc1F (stereo not given)	-9	44*	-6	-5	2
CCN1CCN(C(=O)c2ccc(C(F)(F)F)cc2)CC1	.	0	20*	-6	-4
C[N+]1(C)CCC(=C2c3ccccc3CC(=O)c3sccc32)CC1	94*	.	.	4	.
CCn1cc(C(=O)NCc2cccs2)c(=O)c2ccc(C)nc21	21	.	.	.	.
CCNC(=S)N(Cc1cccs1)Cc1cc2cc(OCC)ccc2[nH]c1=O	2	.	.	-5	.
Cc1noc(C)c1S(=O)(=O)N(C)C[C@@H]1OCCCC[C@H](C)Oc2ccc(NC(=O)C3CCCCC3)cc2C(=O)N([C@@H](C)CO)C[C@H]1C	-6	-1	-2	.	-1
Cc1ccc(S(=O)(=O)Nc2ccc3c(c2)C(=O)N([C@@H](C)CO)C[C@H](C)[C@H](CN(C)S(=O)(=O)c2cccs2)OCCCC[C@@H](C)O3)cc1	1	0	18*	-3	1
COc1ccc(CC(=O)Oc2ccc(C)cc2C)cc1	.	0	0	2	1
Cc1cc(NC(=O)CSc2ccc3nnc(CCNS(=O)(=O)c4ccccc4)n3n2)no1	-11	44*	1	0	-1
CNC(=O)C[C@H]1CC[C@H]2[C@H](COc3ccc(NC(=O)C(C)C)cc3C(=O)N2C)O1	4	0	.	1	.
